Results published in ChEMBL document CHEMBL4118021, “Studies of TAK1-centered polypharmacology with novel covalent TAK1 inhibitors” (Bioorg Med Chem, 2017).
Values belong to the molecule of their own block, whether it stands above or below them. Activity calls are given as the source filed them. The rule behind the calls is not given here.

Legend:
[1] = molecular target: T1, Dual specificity mitogen-activated protein kinase kinase 4 (Homo sapiens) (UniProt P45985); assay: Inhibition of human MEK4 (84 to 399 residues) expressed in mammalian expression system assessed as enzyme activity at 1 uM by KINOMEScan assay relative to control; design: scale not given: the % may be the effect or the level left
T1 sequence (whole entry): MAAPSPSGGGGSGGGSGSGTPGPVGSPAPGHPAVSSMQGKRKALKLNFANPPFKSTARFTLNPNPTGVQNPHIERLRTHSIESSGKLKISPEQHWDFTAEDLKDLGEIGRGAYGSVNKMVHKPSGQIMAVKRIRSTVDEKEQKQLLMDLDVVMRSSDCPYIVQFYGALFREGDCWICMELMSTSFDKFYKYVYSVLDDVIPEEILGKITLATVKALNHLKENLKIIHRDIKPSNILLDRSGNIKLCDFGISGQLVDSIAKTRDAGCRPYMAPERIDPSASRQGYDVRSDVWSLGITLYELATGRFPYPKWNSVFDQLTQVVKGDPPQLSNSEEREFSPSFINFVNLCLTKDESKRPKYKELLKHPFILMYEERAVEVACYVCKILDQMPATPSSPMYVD
How it was run: (§1)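 In vitro ATP-site competition binding assay across a panel of 456 kinases, with compound tested at 1 and 10 μM.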

[2] = Increase in secretion of basic-FGF in poly(I:C) activated RA patient-derived synovial fibroblasts at 0.6 to 3 uM preincubated for 3 hrs followed by poly(I:C) stimulation measured after 18 hrs by sandwich immunoassay; settings: human
How it was run: (§2)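 Primary human RA synovial fibroblasts (donor RA2159) seeded at 1000 viable cells/well, grown ~24 h at 37 °C/5% CO2, then starved overnight in basal medium and for a further ~4 h in basal medium with 0.1% BSA. Inhibitor or DMSO given 3 h before stimulation. Supernatants from two adjacent wells pooled as one replicate, biological duplicate. Luminex multiplex panels (48 analytes), diluted 1:3. Mock-supernatant background and spiked-ligand cross-reactivity controls included.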

[3] = molecular target: Ribosomal protein S6 kinase alpha-6 (Homo sapiens) (UniProt Q9UK32); assay: Inhibition of human RSK4 (1 to 397 residues) expressed in mammalian expression system assessed as enzyme activity at 10 uM by KINOMEScan assay relative to control; design: scale not given: the % may be the effect or the level left; how it was run: as §1
[4] = Increase in secretion of basic-FGF in IL-1alpha activated RA patient-derived synovial fibroblasts at 0.6 to 3 uM preincubated for 3 hrs followed by IL-1alpha stimulation measured after 18 hrs by sandwich immunoassay; settings: human; how it was run: as §2
[5] = molecular target: Inosine-5'-monophosphate dehydrogenase 2 (Homo sapiens) (UniProt P12268); assay: Binding affinity to IMPDH2 in human NCI-H358 cells at 1 uM by mass spectrometry based pull down assay; format: cell-based
[6] = molecular target: Protein phosphatase 1G (Homo sapiens) (UniProt O15355); assay: Binding affinity to PPM1G in human NCI-H23 cells at 1 uM by mass spectrometry based pull down assay; format: cell-based
[7] = molecular target: Kinesin-like protein KIF1A (Homo sapiens) (UniProt Q12756); assay: Binding affinity to KIF1A in human NCI-H23 cells at 1 uM by mass spectrometry based pull down assay; format: cell-based
[8] = molecular target: Aspartyl aminopeptidase (Homo sapiens) (UniProt Q9ULA0); assay: Binding affinity to DNPEP in human NCI-H23 cells at 1 uM by mass spectrometry based pull down assay; format: cell-based
[9] = molecular target: B-cell receptor-associated protein 31 (Homo sapiens) (UniProt P51572); assay: Binding affinity to BCAP31 in human NCI-H23 cells at 1 uM by mass spectrometry based pull down assay; format: cell-based
[10] = molecular target: COP9 signalosome complex subunit 8 (Homo sapiens) (UniProt Q99627); assay: Binding affinity to COPS8 in human NCI-H358 cells at 1 uM by mass spectrometry based pull down assay; format: cell-based
[11] = molecular target: Protein transport protein Sec16A (Homo sapiens) (UniProt O15027); assay: Binding affinity to SEC16A in human NCI-H358 cells at 1 uM by mass spectrometry based pull down assay; format: cell-based
[12] = molecular target: Aldehyde dehydrogenase family 16 member A1 (Homo sapiens) (UniProt Q8IZ83); assay: Binding affinity to ALDH16A1 in human NCI-H358 cells at 1 uM by mass spectrometry based pull down assay; format: cell-based
How it was run: (§3)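 NCI-H23 or NCI-H358 cells were grown and lysed. Lysates were incubated overnight at 4 °C with 1 μM biotinylated covalent probe or DMSO, then pulled down on streptavidin beads. Proteins were run on polyacrylamide gels and stained with Coomassie. Bands were excised, digested and identified by mass spectrometry.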

[13] = molecular target: Serine/threonine-protein kinase Chk2 (Homo sapiens) (UniProt O96017); assay: Binding affinity to CHEK2 in human NCI-H23 cells at 1 uM by mass spectrometry based pull down assay; format: cell-based
Moesin (Homo sapiens) = Moesin (Homo sapiens) (UniProt P26038); assay: Binding affinity to MSN in human NCI-H358 cells at 1 uM by mass spectrometry based pull down assay; format: cell-based
[14] = molecular target: Trifunctional enzyme subunit alpha, mitochondrial (Homo sapiens) (UniProt P40939); assay: Binding affinity to HADHA in human NCI-H23 cells at 1 uM by mass spectrometry based pull down assay; format: cell-based
[15] = molecular target: T2, Dual specificity mitogen-activated protein kinase kinase 3 (Homo sapiens) (UniProt P46734); assay: Binding affinity to MAP2K3 in human NCI-H23 cells at 1 uM by mass spectrometry based pull down assay; format: cell-based
T2 sequence (whole entry): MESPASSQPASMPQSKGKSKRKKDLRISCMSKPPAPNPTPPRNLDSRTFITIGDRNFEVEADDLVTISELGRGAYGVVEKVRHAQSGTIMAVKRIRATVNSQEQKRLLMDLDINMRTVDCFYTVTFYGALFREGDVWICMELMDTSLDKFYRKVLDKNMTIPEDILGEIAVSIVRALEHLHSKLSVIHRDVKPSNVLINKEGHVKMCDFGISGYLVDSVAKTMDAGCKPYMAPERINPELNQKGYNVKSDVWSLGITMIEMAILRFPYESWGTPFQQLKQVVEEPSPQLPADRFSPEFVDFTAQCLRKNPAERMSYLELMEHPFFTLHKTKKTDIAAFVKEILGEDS

[16] = molecular target: Ubiquitin-like modifier-activating enzyme 1 (Homo sapiens) (UniProt P22314); assay: Binding affinity to UBA1 in human NCI-H23 cells at 1 uM by mass spectrometry based pull down assay; format: cell-based
[17] = molecular target: LIM domain kinase 1 (Homo sapiens) (UniProt P53667); assay: Binding affinity to LIMK1 in human NCI-H358 cells at 1 uM by mass spectrometry based pull down assay; format: cell-based
[18] = molecular target: Dual specificity mitogen-activated protein kinase kinase 1 (Homo sapiens) (UniProt Q02750); assay: Binding affinity to MAP2K1 in human NCI-H23 cells at 1 uM by mass spectrometry based pull down assay; format: cell-based
[19] = molecular target: Thioredoxin reductase 1, cytoplasmic (Homo sapiens) (UniProt Q16881); assay: Binding affinity to TXNRD1 in human NCI-H23 cells at 1 uM by mass spectrometry based pull down assay; format: cell-based
[20] = molecular target: Retinaldehyde dehydrogenase 3 (Homo sapiens) (UniProt P47895); assay: Binding affinity to ALDH1A3 in human NCI-H358 cells at 1 uM by mass spectrometry based pull down assay; format: cell-based; how it was run: as §3
[21] = molecular target: Amidophosphoribosyltransferase (Homo sapiens) (UniProt Q06203); assay: Binding affinity to PPAT in human NCI-H358 cells at 1 uM by mass spectrometry based pull down assay; format: cell-based

Kinesin-like protein KIF1A (Homo sapiens), sequence (Q12756 whole entry): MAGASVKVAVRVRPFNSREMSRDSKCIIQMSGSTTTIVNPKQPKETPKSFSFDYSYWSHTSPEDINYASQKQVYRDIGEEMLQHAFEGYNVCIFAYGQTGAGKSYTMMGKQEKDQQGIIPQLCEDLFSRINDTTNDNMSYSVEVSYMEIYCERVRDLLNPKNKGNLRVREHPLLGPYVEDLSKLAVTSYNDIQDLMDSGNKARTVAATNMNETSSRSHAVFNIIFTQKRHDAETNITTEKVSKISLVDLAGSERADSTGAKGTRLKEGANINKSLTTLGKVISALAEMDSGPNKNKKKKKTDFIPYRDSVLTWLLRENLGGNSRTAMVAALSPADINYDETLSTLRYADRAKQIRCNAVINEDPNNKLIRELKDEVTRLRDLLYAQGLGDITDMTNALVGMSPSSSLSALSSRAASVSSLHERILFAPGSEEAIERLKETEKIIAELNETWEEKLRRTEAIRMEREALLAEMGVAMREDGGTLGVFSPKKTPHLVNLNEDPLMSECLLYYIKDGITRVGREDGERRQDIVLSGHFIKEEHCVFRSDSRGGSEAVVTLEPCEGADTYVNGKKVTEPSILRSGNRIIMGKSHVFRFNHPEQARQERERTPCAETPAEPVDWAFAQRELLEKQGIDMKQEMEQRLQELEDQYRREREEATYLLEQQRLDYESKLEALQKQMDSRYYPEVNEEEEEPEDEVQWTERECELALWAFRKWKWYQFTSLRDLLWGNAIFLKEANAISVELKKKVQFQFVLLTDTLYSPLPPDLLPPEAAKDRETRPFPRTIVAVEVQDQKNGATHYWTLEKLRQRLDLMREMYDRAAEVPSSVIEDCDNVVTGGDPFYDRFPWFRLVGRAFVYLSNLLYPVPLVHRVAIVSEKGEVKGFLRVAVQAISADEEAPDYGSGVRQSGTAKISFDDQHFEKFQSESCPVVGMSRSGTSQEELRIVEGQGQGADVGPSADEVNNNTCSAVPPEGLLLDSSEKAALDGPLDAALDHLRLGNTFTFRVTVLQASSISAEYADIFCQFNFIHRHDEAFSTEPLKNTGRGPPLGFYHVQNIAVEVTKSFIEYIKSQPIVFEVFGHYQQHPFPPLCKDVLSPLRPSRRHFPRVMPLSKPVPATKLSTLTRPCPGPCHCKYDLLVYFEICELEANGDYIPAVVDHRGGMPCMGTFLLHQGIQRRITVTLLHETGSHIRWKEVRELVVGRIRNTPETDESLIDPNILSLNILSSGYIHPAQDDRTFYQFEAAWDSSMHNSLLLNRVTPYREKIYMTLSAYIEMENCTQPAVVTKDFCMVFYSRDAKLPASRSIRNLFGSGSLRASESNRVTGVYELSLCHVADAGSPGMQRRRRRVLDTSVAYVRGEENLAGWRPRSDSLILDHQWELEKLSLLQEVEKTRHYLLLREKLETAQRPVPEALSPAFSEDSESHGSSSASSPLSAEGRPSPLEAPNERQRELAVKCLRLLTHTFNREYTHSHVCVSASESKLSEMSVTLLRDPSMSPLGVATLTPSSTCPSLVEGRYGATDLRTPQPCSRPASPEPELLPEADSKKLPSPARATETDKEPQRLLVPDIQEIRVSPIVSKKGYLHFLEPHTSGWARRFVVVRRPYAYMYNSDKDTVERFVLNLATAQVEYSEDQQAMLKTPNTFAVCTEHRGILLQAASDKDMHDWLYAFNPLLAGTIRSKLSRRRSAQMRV
Protein phosphatase 1G (Homo sapiens), sequence (O15355 whole entry): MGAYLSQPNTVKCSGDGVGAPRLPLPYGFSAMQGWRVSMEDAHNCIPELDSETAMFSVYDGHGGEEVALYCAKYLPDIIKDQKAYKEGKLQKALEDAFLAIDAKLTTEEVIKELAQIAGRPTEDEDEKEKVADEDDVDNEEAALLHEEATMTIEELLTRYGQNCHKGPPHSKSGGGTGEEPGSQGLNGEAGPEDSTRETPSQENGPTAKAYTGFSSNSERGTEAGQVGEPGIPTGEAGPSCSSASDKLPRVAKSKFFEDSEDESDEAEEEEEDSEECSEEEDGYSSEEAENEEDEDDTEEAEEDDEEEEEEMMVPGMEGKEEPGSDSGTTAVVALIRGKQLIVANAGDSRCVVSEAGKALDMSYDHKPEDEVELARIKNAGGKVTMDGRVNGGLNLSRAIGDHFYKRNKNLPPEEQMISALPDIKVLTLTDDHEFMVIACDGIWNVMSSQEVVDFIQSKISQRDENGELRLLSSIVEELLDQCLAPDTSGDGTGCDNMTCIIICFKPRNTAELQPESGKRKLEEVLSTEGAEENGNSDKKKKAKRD
LIM domain kinase 1 (Homo sapiens), sequence (P53667 whole entry, looked up, the tested form may be a part): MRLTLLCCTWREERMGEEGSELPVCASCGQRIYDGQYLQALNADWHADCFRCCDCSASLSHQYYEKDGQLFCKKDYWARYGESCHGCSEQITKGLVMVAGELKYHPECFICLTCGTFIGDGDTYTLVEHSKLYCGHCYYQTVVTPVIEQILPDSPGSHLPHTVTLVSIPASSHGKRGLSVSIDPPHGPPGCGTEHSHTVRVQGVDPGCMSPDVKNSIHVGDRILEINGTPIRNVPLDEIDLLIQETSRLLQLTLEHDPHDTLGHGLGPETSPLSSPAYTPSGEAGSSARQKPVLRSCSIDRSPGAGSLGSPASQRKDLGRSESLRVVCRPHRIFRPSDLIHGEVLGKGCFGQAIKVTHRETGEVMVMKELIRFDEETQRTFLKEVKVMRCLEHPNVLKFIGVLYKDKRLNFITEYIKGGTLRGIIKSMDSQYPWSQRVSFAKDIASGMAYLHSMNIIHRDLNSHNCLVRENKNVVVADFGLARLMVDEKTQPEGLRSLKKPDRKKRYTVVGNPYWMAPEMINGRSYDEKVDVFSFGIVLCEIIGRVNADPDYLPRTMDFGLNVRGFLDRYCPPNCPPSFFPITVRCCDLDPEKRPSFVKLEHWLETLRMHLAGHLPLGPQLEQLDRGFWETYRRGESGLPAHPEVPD
COP9 signalosome complex subunit 8 (Homo sapiens), sequence (Q99627 whole entry, one chain of several): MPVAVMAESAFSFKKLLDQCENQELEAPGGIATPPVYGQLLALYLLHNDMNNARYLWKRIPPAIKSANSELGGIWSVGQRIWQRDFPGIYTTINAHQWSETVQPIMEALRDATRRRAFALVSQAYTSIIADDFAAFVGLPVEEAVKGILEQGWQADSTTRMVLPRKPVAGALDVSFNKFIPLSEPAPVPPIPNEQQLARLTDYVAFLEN
Dual specificity mitogen-activated protein kinase kinase 1 (Homo sapiens), sequence (Q02750 whole entry): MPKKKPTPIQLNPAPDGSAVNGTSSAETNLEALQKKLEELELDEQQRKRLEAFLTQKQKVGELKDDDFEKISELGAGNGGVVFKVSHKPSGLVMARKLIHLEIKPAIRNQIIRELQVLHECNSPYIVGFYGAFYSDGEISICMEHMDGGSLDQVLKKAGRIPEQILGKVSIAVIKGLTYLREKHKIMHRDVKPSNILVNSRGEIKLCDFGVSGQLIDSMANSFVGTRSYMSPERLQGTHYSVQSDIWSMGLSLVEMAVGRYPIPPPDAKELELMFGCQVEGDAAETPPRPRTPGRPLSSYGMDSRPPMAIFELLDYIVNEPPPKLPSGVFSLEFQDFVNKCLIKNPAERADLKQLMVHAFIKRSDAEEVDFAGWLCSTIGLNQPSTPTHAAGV
Serine/threonine-protein kinase Chk2 (Homo sapiens), sequence (O96017 whole entry): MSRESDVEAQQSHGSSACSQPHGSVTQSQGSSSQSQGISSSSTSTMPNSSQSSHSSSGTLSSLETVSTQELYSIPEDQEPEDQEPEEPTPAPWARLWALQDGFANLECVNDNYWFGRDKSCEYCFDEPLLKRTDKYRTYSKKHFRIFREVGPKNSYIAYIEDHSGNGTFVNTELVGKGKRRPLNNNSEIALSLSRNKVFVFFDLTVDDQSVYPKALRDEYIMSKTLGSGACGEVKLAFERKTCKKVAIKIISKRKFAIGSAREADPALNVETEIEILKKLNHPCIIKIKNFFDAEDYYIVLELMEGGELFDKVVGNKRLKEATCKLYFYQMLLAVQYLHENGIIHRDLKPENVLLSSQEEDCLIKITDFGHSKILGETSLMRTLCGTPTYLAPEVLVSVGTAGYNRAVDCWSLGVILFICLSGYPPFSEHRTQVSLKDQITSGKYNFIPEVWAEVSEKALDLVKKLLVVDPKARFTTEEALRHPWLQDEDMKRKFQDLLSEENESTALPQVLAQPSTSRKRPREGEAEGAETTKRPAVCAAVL
Retinaldehyde dehydrogenase 3 (Homo sapiens), sequence (P47895 whole entry): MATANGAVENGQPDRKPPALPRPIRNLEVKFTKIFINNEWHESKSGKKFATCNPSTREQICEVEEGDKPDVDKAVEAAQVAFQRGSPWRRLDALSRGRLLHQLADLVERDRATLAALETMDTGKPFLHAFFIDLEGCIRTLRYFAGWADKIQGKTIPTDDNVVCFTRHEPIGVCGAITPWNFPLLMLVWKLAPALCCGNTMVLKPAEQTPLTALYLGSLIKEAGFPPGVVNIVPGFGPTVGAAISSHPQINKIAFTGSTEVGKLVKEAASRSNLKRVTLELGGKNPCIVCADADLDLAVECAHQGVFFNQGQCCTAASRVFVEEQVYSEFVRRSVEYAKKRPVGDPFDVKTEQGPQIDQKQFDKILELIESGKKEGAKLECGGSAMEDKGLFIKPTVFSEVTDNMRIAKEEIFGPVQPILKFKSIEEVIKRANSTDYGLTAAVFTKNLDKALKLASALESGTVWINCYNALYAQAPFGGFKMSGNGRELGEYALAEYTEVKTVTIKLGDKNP
B-cell receptor-associated protein 31 (Homo sapiens), sequence (P51572 whole entry): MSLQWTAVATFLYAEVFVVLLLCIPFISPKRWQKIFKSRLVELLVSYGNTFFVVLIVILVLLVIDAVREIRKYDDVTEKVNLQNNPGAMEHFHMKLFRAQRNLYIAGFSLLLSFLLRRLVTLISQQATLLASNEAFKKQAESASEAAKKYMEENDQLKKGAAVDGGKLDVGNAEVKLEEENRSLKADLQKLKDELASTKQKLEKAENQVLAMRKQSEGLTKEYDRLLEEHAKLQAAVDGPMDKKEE

Compound: COc1cc(O)c2c(c1)/C=C/C[C@H](O)[C@H](O)C(=O)/C=C\C[C@H](C)OC2=O
- Activity [1]: 19%
- Activity [2]: Non-Toxic
- Activity [3]: 3%
- Activity [4]: Non-Toxic

- Activity [5]: Active
- Activity [6]: Active
- Activity [7]: Active
- Activity [8]: Active
- Activity [9]: Active
- Activity [10]: Active
- Activity [11]: Active
- Activity [12]: Active
- Activity [13]: Active
- Activity (Moesin (Homo sapiens)): Active
- Activity [14]: Active
- Activity [15]: Active
- Activity [16]: Active
- Activity [17]: Active
- Activity [18]: Active
- Activity [19]: Active
- Activity [20]: Active
- Activity [21]: Active
Compound: C=CC(=O)Nc1ccccc1Nc1nc(Nc2ccc(N3CCN(CCOCCOCCOCCNC(=O)CCCC[C@@H]4SC[C@@H]5NC(=O)N[C@@H]54)CC3)cc2)ncc1Cl
